This is an account of results in ChEMBL document CHEMBL1944596, “7,8-dichloro-1-oxo-β-carbolines as a versatile scaffold for the development of potent and selective kinase inhibitors with unusual binding modes” (J Med Chem, 2012).

Each structure is given as a SMILES string.

A short description of assay [1]: Growth inhibition of human SEM cells after 48 hrs by WST-1 assay. Type of assay: functional, cell-based. The gist of the method: (§1)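 Compound (0–10 μM) added to the culture medium and incubated 48 h. Proliferation and viability read by WST-1 reagent. Survival expressed as percentage of control cultures and IC50 derived by curve fitting.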
On the technique in general: Formazan colour is commonly taken as a measure of viable cells.

The next assay relates to MV4-11. In words: Growth inhibition of human MV4-11 cells after 48 hrs by WST-1 assay. The assay is classed as functional, cell-based. As to conditions: MV4-11, 48 h. In outline:
as §1

Another assay has as its system MOLM-13. Put plainly: Growth inhibition of human MOLM13 cells after 48 hrs by WST-1 assay. The assay is classed as functional, cell-based. As to conditions: MOLM-13, 48 h. The gist of the method: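 Inhibitor at 0–10 μM added to the culture medium for 48 h. Proliferation and viability were read with WST-1 reagent. Survival was expressed as a percentage of control cultures, and IC50 was fitted from the concentration series.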

Assay [2] in a line: Growth inhibition of human RS4:11 cells after 48 hrs by WST-1 assay. Type of assay: functional, cell-based. As to conditions: RS4-11, 48 h. The gist of the method:
as §1

In a further assay the test system is K562. Put plainly: Growth inhibition of human K562 cells after 48 hrs by WST-1 assay. The assay is classed as functional, cell-based. As to conditions: K562, 48 h. The gist of the method: as §1
Assay [3] has as its target Serine/threonine-protein kinase pim-3 (Homo sapiens, UniProt Q86V86). In words: Binding affinity to PIM3 assessed as change in thermal denaturation at 10 uM by thermal stability shift assay. The gist of the method:
(§2)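 Each compound was screened across a kinase panel by thermal stability shift assay. The read-out was the shift in protein melting temperature (ΔTm, in °C) relative to the unliganded kinase. A ΔTm of 4.0 °C served as the hit cutoff.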

Assay [4] deals with Dual specificity protein kinase CLK4 (Homo sapiens) (UniProt Q9HAZ1). In words: Binding affinity to CLK4 assessed as change in thermal denaturation at 10 uM by thermal stability shift assay. In outline: as §2
Chain of Dual specificity protein kinase CLK4 (Homo sapiens) (Q9HAZ1 whole entry, looked up): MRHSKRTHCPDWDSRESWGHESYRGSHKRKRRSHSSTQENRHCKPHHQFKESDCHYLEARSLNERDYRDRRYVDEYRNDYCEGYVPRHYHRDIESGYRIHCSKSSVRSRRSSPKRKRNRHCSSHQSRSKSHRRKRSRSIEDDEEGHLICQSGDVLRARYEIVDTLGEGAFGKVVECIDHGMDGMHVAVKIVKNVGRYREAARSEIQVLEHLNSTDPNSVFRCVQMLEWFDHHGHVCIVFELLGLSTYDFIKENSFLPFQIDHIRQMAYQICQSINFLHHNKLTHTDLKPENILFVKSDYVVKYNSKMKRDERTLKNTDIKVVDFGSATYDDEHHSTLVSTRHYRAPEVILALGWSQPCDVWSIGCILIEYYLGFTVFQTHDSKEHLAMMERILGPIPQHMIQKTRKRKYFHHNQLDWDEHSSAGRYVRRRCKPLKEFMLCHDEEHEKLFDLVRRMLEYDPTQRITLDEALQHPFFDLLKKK
Assay [5] concerns the target Casein kinase II subunit alpha' (Homo sapiens) (UniProt P19784). Put plainly: Binding affinity to CK2alpha2 assessed as change in thermal denaturation at 10 uM by thermal stability shift assay. The gist of the method: as §2
In assay [6] the target is Serine/threonine-protein kinase pim-1 (Homo sapiens, UniProt P11309). In words: Binding affinity to PIM1 assessed as change in thermal denaturation at 10 uM by thermal stability shift assay. In outline:
as §2

In assay [7] the target is T1, Serine/threonine-protein kinase 17A (Homo sapiens) (UniProt Q9UEE5).
T1 sequence (whole entry): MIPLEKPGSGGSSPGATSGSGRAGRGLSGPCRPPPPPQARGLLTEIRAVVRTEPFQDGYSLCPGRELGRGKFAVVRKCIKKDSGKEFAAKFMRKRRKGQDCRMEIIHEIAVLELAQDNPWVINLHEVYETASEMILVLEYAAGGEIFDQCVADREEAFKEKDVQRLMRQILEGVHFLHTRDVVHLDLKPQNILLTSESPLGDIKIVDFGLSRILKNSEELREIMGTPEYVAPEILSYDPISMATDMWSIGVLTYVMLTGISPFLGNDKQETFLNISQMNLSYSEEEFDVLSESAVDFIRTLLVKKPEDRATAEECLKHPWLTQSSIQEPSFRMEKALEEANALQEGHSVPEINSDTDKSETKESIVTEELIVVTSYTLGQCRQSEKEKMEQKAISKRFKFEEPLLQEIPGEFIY
Put plainly: Binding affinity to DRAK1 assessed as change in thermal denaturation at 10 uM by thermal stability shift assay. In outline:
as §2

The target in assay [8] is AP2-associated protein kinase 1 (Homo sapiens) (UniProt Q2M2I8). In words: Binding affinity to AAK1 assessed as change in thermal denaturation at 10 uM by thermal stability shift assay. The gist of the method:
as §2

The target in assay [9] is T2, Myosin light chain kinase family member 4 (Homo sapiens) (UniProt Q86YV6).
T2 sequence (whole entry): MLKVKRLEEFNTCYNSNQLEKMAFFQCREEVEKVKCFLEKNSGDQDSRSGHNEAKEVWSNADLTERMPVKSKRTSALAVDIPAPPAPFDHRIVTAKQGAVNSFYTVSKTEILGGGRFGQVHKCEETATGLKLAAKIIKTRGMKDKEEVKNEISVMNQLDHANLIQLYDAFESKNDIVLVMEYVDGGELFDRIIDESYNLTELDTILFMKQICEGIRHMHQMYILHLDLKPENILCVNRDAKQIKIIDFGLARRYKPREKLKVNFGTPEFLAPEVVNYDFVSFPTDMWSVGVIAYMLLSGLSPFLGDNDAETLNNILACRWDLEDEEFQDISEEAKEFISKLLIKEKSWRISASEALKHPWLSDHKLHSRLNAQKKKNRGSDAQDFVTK
Put plainly: Binding affinity to SGK085 assessed as change in thermal denaturation at 10 uM by thermal stability shift assay. In outline: as §2

For assay [10], the target named is Dual specificity protein kinase CLK1 (Homo sapiens) (UniProt P49759). Put plainly: Binding affinity to CLK1 assessed as change in thermal denaturation at 10 uM by thermal stability shift assay. In outline: as §2
Chain of Dual specificity protein kinase CLK1 (Homo sapiens) (P49759 whole entry, looked up): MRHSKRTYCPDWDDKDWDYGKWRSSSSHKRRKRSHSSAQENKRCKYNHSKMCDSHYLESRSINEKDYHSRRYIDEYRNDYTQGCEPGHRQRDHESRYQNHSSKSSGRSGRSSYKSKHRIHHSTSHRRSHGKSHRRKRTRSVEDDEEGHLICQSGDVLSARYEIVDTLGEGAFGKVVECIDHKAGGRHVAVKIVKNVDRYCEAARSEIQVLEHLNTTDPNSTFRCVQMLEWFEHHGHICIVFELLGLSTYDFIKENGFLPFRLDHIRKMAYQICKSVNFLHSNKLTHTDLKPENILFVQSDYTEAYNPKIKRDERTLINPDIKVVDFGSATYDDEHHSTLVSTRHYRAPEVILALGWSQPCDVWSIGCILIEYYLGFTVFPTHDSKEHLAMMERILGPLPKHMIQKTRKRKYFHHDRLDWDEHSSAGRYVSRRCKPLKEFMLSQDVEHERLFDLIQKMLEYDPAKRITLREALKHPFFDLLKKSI
The target of assay [11] is Death-associated protein kinase 3 (Homo sapiens) (UniProt O43293). Put plainly: Binding affinity to N-terminus His6-tagged DAPK3 expressed in Escherichia coli BL21 (DE3) cells coexpressing pCOEX assessed as change in thermal denaturation at 10 uM by thermal stability shift assay. In outline: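 DAPK3 was expressed in E. coli grown in TB with kanamycin and chloramphenicol at 37 °C, cooled to 25 °C, and induced with 0.5 mM IPTG. Binding was read as thermal-shift ΔTm in °C.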
Chain of Death-associated protein kinase 3 (Homo sapiens) (O43293 whole entry, looked up): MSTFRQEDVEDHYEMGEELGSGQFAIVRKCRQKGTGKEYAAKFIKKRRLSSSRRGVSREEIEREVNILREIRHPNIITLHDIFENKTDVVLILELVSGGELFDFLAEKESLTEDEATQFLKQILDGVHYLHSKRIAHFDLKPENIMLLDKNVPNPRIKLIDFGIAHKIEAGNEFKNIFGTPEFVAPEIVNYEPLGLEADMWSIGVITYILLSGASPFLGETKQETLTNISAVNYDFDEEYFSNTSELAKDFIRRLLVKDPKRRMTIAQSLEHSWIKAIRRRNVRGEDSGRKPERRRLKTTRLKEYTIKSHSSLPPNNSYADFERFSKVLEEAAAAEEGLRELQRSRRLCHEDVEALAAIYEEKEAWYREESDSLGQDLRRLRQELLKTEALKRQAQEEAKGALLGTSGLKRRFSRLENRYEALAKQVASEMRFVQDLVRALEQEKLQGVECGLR

Assay [12] addresses T3, Cyclin-G-associated kinase (Homo sapiens) (UniProt O14976).
T3 sequence (whole entry): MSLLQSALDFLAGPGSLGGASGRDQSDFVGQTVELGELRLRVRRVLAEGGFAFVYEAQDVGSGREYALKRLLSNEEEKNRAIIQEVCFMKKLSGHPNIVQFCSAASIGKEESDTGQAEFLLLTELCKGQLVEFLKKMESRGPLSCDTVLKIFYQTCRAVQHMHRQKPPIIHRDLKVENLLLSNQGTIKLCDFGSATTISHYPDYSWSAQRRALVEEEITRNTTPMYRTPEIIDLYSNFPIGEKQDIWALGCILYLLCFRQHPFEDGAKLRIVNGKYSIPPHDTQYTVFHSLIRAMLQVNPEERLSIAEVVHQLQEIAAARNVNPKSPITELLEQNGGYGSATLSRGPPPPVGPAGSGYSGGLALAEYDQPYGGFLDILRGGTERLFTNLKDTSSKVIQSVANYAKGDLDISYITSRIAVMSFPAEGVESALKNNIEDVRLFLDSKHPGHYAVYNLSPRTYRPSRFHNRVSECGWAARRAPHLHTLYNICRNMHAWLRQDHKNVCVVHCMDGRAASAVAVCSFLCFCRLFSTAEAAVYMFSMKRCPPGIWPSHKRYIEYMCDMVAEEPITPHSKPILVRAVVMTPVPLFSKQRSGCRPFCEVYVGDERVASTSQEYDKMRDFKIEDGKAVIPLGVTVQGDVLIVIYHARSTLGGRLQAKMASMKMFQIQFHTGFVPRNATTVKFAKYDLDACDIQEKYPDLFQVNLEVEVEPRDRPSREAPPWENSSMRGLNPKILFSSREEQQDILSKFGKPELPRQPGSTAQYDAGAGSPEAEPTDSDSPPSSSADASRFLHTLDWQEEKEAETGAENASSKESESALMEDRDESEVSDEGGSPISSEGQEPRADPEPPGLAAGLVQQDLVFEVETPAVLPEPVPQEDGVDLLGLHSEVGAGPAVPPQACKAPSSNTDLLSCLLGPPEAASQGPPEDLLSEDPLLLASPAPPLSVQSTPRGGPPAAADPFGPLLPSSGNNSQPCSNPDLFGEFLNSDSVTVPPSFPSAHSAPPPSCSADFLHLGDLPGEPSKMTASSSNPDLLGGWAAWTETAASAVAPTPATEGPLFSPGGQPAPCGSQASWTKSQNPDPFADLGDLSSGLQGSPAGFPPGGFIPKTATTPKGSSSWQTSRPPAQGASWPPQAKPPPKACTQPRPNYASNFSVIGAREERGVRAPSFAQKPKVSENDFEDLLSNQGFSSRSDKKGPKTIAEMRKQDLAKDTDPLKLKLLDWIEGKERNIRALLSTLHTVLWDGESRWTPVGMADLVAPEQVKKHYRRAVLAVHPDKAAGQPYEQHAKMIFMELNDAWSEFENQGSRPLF
Put plainly: Binding affinity to GAK assessed as change in thermal denaturation at 10 uM by thermal stability shift assay. The gist of the method: as §2

For assay [13], the target named is T4, Serine/threonine-protein kinase 17B (Homo sapiens) (UniProt O94768).
T4 sequence (whole entry): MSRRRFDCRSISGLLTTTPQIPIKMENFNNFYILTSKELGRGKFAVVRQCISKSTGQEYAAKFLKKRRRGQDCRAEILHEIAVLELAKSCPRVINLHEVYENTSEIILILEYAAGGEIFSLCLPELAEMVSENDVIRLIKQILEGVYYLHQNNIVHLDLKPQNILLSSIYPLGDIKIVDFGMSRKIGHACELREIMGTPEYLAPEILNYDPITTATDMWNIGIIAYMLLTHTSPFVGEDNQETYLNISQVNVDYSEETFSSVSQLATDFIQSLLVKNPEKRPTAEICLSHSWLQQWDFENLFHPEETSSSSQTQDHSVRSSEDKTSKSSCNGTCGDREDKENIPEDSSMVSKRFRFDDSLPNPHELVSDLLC
In words: Binding affinity to DRAK2 assessed as change in thermal denaturation at 10 uM by thermal stability shift assay. The gist of the method: as §2

The IC50 is the midpoint of a concentration-inhibition curve. Higher therefore signals lower potency. A word on the ΔTm: it is the change in melting temperature against a reference sample.

Chain of Casein kinase II subunit alpha' (Homo sapiens) (P19784 whole entry, looked up): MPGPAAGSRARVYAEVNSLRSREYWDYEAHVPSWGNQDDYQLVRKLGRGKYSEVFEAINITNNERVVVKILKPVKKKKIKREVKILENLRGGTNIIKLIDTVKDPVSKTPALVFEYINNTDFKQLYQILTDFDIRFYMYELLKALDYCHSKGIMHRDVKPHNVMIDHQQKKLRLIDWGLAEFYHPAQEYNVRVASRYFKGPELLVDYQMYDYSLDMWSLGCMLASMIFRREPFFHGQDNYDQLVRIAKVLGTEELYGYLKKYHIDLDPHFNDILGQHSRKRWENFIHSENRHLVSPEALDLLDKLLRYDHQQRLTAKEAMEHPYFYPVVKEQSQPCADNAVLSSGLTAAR
Chain of AP2-associated protein kinase 1 (Homo sapiens) (Q2M2I8 whole entry, looked up): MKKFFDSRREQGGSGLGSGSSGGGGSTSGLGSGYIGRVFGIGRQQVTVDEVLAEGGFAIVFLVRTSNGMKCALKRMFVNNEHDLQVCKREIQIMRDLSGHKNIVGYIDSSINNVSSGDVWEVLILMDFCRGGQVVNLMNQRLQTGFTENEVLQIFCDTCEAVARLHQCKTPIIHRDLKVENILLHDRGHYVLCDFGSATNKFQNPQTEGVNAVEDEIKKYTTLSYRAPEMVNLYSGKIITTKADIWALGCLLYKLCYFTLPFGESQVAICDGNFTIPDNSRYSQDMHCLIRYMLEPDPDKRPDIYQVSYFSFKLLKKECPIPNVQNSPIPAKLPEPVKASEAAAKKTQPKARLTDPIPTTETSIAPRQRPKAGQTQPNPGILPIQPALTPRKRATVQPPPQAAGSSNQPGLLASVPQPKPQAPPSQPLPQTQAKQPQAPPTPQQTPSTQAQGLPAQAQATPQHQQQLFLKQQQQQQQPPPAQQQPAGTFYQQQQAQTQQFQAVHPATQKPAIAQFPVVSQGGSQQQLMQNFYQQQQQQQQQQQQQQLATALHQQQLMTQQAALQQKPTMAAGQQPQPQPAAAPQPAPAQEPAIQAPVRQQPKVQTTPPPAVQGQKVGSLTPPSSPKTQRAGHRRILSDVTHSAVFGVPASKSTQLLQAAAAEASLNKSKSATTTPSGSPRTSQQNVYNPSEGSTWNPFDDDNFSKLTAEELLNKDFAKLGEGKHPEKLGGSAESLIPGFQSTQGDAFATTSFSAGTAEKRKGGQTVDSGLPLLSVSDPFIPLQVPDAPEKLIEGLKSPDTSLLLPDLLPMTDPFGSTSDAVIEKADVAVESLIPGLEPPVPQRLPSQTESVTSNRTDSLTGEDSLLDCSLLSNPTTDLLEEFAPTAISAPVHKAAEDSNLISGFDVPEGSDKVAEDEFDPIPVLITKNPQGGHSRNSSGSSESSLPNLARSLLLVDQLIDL
Chain of Serine/threonine-protein kinase pim-1 (P11309 whole entry, looked up): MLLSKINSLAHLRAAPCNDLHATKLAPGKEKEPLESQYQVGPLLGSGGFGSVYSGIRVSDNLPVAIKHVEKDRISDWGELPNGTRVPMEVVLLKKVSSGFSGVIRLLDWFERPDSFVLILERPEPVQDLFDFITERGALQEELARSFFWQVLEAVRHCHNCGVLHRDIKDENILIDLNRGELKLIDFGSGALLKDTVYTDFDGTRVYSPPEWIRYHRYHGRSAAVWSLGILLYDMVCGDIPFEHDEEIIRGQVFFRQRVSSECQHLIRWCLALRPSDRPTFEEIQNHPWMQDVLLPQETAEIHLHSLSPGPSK

Regarding `CC(=O)c1cccc(-c2cnc3ccc(NCC4CC4)nn23)c1`, the half-maximal inhibitory concentration (IC50) was 6 µM in assay [1]; 0.4 µM with MV4-11; 0.3 µM in the assay with MOLM-13; 8.8 µM in assay [2]; 8 µM in the assay with K562.

With `Cn1c2c(c3ccc(Cl)c(Cl)c31)C(C#N)C1(CCCCC1)NC2=O` (racemic), the thermal shift (ΔTm) in assay [3] is 4 °C; in [4] it was 1.1 °C; in assay [5], 0.8 °C; in assay [6] it was 4.7 °C; in [7], 3 °C; in assay [8] it was 1.7 °C. Besides, the shift in melting temperature (ΔTm) in assay [9] was determined as 0.5 °C; in [10] it was 4 °C; in [11], 4.7 °C; in assay [12], 0.9 °C; in assay [13] it was 2.9 °C.
